# PubChem BioAssay
# Calls of active or inactive are those of the source.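 The calls were made as follows, unless noted: active = viability loss from added drug above about 55%, and viability with drug at most 40%, in both replicates (limit read from the data, passing the limit was not always enough); inconclusive = both conditions met in only one replicate; inactive = neither replicate meets both conditions.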
# Key:
# [1] = reduced viability of SK-BR-3 breast cancer cells – cell-based, 24 h, human, pilot screen (AID 572;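 active = viability at or below 10% of carrier control in both of two separate runs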;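 also: compound exposure lasted between 18 and 24 h rather than exactly 24 h; 100% = carrier-treated control wells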); conditions: SK-BR-3 viability, CellTiter-Glo luminescence, at 10 µM, stronger effect = lower value
# [2] = HUVEC growth inhibition – cell-based, human, primary screen (AID 575;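 active = viability at or below 30% in both replicate assays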;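 also: 100% = median of untreated cell wells with 0.1% DMSO on each plate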); conditions: HUVEC proliferation, CellTiter-Glo luminescence, 72 h; at 10 µM; stronger effect = lower value
# In short: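 system = HUVEC primary cells | amount = 1250 cells/well | buffer or medium = supplemented EBM, 2% fetal bovine serum | dosing = single-point 10 µM, DMSO 0.1% final | times = 72 h compound incubation | detection = CTG luminescence | read-out = % viability relative to median vehicle-well signal on each plate | control set = vehicle and MePR control wells | format = collagen-coated 384-well format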
# [3] = H69AR cell proliferation blockers – human, duplicate replicates, primary screen (AID 580;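 active = viability at or under a set limit in both replicates, limit being median viability minus 3 SD, cut at about 48% in these data, passing the limit was not always enough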;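 also: 100% = mean luminescence of untreated wells and 0% = no signal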); conditions: H69AR lung tumor cells viability, ATP luminescence, 72 h; at 10 µM; stronger effect = lower value
# [4] = MRP1 drug-resistance reversers in H69AR cells – cell-based, doxorubicin co-treatment, pilot screen (AID 601); conditions: CellTiter-Glo, 72 h, at 10 µM; for differential viability (reversal): stronger effect = higher value
# [5] = yeast transport mutant growth inhibition pilot in 384-well plates, post-Golgi transport modulator project (AID 636; in the data active = inhibition above about 31%); conditions: absorbance 615 nm, about 18 h, stronger effect = higher value
# [6] = growth suppression of yeast trafficking mutant, preliminary HTS, modulators of trafficking downstream of Golgi apparatus project, 1536-format plate, OD 615 nm (AID 637; in the data active = inhibition above about 30%); conditions: yeast transport mutant growth, absorbance 615 nm, 18 h; stronger effect = higher value
# [7] = H69AR cells + 2 uM doxorubicin, measured here: viability with 2 uM doxorubicin, stronger effect = lower value
# [8] = H69AR cells, compound alone cytotoxicity
SMILES,viability [1],viability [2],viability [3],differential viability (reversal) ([4]; H69AR cells + 2 uM doxorubicin),"viability [4, 7] [%]","viability [4, 8] [%]",inhibition [5],inhibition [6]
C[C@]12CC[C@@H]3c4ccc(O)cc4CC[C@H]3[C@@H]1CCC2=O,120% (inactive),63.4% (inactive),91.8% (inactive),4.7% (inactive),87.1,91.8,-1.56% (inactive),0.5% (inactive)
C=CCNC(=O)C1CC(=O)N(c2ccc(OCC(=O)Nc3ccc(OC)cc3)cc2)C1 (configuration not stated),99% (inactive),112% (inactive),108% (inactive),5.12% (inactive),103,108,-0.81% (inactive),-0.18% (inactive)
CC1CCCCN1C(=O)Cn1nnc(-c2cccnc2)n1 (configuration not stated),92% (inactive),97.2% (inactive),103% (inactive),8.68% (inactive),94.6,103,-7.81% (inactive),-1.13% (inactive)
CCCCCc1c(C)nc(SCC(=O)O)[nH]c1=O,108% (inactive),108% (inactive),111% (inactive),14% (inactive),97.1,111,1.23% (inactive),-3.39% (inactive)
CC1CN(CC(O)COc2ccccc2C(C)(C)C)CC(C)O1 (configuration not stated),130% (inactive),114% (inactive),78% (inactive),-11.3% (inactive),89.3,78,-0.26% (inactive),0.49% (inactive)
CCOC(=O)c1c(NC(=O)Cn2c(=O)oc3ccccc32)oc(C)c1C(C)=O,81% (inactive),99.3% (inactive),101% (inactive),5.86% (inactive),95.1,101,-1.23% (inactive),-4.52% (inactive)
O=C1CCC(C(=O)N(Cc2ccco2)C2(C(=O)NC3CCCC3)CCCCC2)N1 (configuration not stated),94% (inactive),106% (inactive),87.7% (inactive),-8.42% (inactive),96.1,87.7,-7.81% (inactive),-1.09% (inactive)
O=C(Nc1cc(C(=O)N2CCCC2)ccc1N1CCCC1)c1ccccc1F,108% (inactive),119% (inactive),101% (inactive),8.93% (inactive),92,101,-8.13% (inactive),-3.64% (inactive)
COc1cc(SC)ccc1C(=O)Nc1ccccc1C#N,75% (inactive),79.6% (inactive),70.5% (inactive),-25.8% (inactive),96.3,70.5,-7.4% (inactive),0.91% (inactive)
Cc1cc(NS(=O)(=O)c2ccc(NC(=O)Nc3ccc4c(c3)OCO4)cc2)no1,80% (inactive),101% (inactive),92.6% (inactive),-0.555% (inactive),93.2,92.6,-6.49% (inactive),0.55% (inactive)
O=C(Nc1ccc(F)cc1)N(CCCN1CCOCC1)Cc1cc2cc3c(cc2[nH]c1=O)OCO3,85% (inactive),105% (inactive),90.8% (inactive),7.71% (inactive),83.1,90.8,-7.97% (inactive),2.55% (inactive)
CCCNC(=O)C1CN(S(=O)(=O)c2ccccc2)CCN1S(=O)(=O)c1ccccc1 (configuration not stated),103% (inactive),108% (inactive),99.2% (inactive),9.82% (inactive),89.4,99.2,4.42% (inactive),3.77% (inactive)
CCCCN1CN(S(=O)(=O)c2cccs2)c2nc3ccccc3nc21,97% (inactive),109% (inactive),83.7% (inactive),-5.09% (inactive),88.8,83.7,-10.1% (inactive),-4.18% (inactive)
COCCCNC(=O)C1CCN(C(=O)Nc2ccc(Cl)cc2)CC1,131% (inactive),92.2% (inactive),99% (inactive),11.6% (inactive),87.4,99,-1.04% (inactive),1.15% (inactive)
O=C(CSc1nc2ccccc2[nH]1)N1CCCCC1,106% (inactive),102% (inactive),92.9% (inactive),8.96% (inactive),83.9,92.9,-6.44% (inactive),5.09% (inactive)
Cc1cc(NS(=O)(=O)c2ccc(N)cc2)no1,111% (inactive),98.9% (inactive),88.9% (inactive),-12.6% (inactive),101,88.9,1.56% (inactive),-3.5% (inactive)
CCOc1ccccc1C(=O)Nn1c(C2CCC2)nc2ccccc2c1=O,91% (inactive),91.1% (inactive),93.7% (inactive),-18% (inactive),112,93.7,-4.11% (inactive),2.55% (inactive)

SMILES,viability [1],viability [2],viability [3],differential viability (reversal) ([4]; H69AR cells + 2 uM doxorubicin),"viability [4, 7] [%]","viability [4, 8] [%]",inhibition [5],inhibition [6]
O=C(Nc1cccc(OCC(=O)N2CCOCC2)c1)C1CCCCC1,109% (inactive),90% (inactive),112% (inactive),-0.43% (inactive),112,112,-4.66% (inactive),0% (inactive)
COc1cc(C(=O)Nc2cc(-c3ccccc3)[nH]n2)cc(OC)c1OC,107% (inactive),68.3% (inactive),26% (active),-45.8% (inactive),71.7,26,-4.27% (inactive),-1.27% (inactive)
CC1(C)C2CCC1(C)C(OC(=O)CSc1nc(N)cc(=O)[nH]1)C2 (configuration not stated),104% (inactive),94.2% (inactive),92.8% (inactive),6.73% (inactive),86.1,92.8,-2.53% (inactive),-6.91% (inactive)
Cn1c(=O)cc(OCCCC(=O)N2CCCCC2)c2ccccc21,98% (inactive),87.5% (inactive),91.5% (inactive),12% (inactive),79.5,91.5,-1.82% (inactive),0.98% (inactive)
COc1ccc(C(NC(C)=O)c2ccc3cccnc3c2O)c(OC)c1 (configuration not stated),65% (inactive),3.65% (active),23% (active),-22.1% (inactive),45.1,23,-6.4% (inactive),1.09% (inactive)
Cc1ccc(S(=O)(=O)N2CCN(S(=O)(=O)N(C)C)CC2)cc1,123% (inactive),107% (inactive),103% (inactive),8.38% (inactive),94.7,103,-3.15% (inactive),-4.68% (inactive)
CCCN(CCC)C(=O)C(CCC(=O)O)NC(=O)c1ccccc1 (configuration not stated),108% (inactive),94.9% (inactive),105% (inactive),9.32% (inactive),95.9,105,-5.32% (inactive),2.33% (inactive)
Cc1cccc(NC(=O)CCCCCN2C(=O)c3ccccc3C2=O)n1,92% (inactive),105% (inactive),105% (inactive),2.47% (inactive),102,105,-7.12% (inactive),5.45% (inactive)
O=C(CSc1nnc(NC(=O)C2CCC2)s1)NC1CC1,100% (inactive),106% (inactive),106% (inactive),12.2% (inactive),93.4,106,-6.76% (inactive),2% (inactive)
CCCCCC(=O)N(CN1C(=O)CCC1=O)c1ccccc1,93% (inactive),104% (inactive),90.9% (inactive),3.52% (inactive),87.4,90.9,-7.3% (inactive),-0.73% (inactive)
Cc1cccc(CC(=O)Nc2c3c(nn2-c2cccc(Cl)c2)CS(=O)C3)c1 (configuration not stated),104% (inactive),88.9% (inactive),85.2% (inactive),-10.9% (inactive),96.1,85.2,1.3% (inactive),-6.72% (inactive)
O=C(NS(=O)(=O)c1ccc(NC(=O)C2CCCO2)cc1)c1ccccc1 (configuration not stated),79% (inactive),103% (inactive),92.8% (inactive),4.17% (inactive),88.7,92.8,-6.35% (inactive),-0.55% (inactive)
CN(C)CCOC(c1ccccc1)c1ccccc1,78% (inactive),86.9% (inactive),87.6% (inactive),5.28% (inactive),82.3,87.6,-1.69% (inactive),2.5% (inactive)
Cc1ccc2c(c1)N(CC(=O)Nc1ccc3c(c1)OCCO3)C(=O)CO2,104% (inactive),103% (inactive),105% (inactive),10.7% (inactive),94.3,105,-5% (inactive),-4.73% (inactive)
N[C@@H](Cc1ccc(O)c(I)c1)C(=O)O,87% (inactive),87.5% (inactive),105% (inactive),15.7% (inactive),89.3,105,-4.81% (inactive),-1.33% (inactive)
O=c1oc2cc(O)ccc2c2oc3cc(O)ccc3c12,108% (inactive),85.1% (inactive),99.4% (inactive),6.57% (inactive),92.8,99.4,-5.19% (inactive),5.17% (inactive)
Cn1c(C(=O)NCc2cccnc2)cc2sccc21,115% (inactive),102% (inactive),93% (inactive),-2.84% (inactive),95.8,93,5.21% (inactive),11.1% (inactive)
